From PubChem
This is a sample that favours compounds with a hit; in the whole collection about 3.7% have one here.
hERG rescue: shields human hERG channel from block by proarrhythmic agents; Q12809; activation (rescue from dofetilide block), less the hit threshold, % at 10 µM; 0.51% of 310,000 active; CHO-hERG, FluxOR thallium flux, dofetilide IC70 present;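 active = activation above the mean of controls blocked by dofetilide plus 5 SD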;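 note: thallium influx through hERG after potassium depolarization seen as dye fluorescence rise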
KCNQ1 pot: potentiates or activates the human KCNQ1 potassium channel; P51787; CHO-K1 KCNQ1, thallium flux FluxOR fluorescence; hits give high values; B-score at 10 µM; 0.35% of 310,000 active; AID 2648;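 active = fluorescence ratio B-score, a plate-corrected score, at least three library SD, with initial intensity B-score within 5 SD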
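Material: CHO-K1 cells stably expressing KCNQ1. Medium: assay buffer for compound exposure, DMSO matched across wells. Reagent: K+/Tl+ depolarizing stimulus. Compound dosing: single-concentration screen. Times: 37 °C overnight plating, 90-min dark dye load, 20-min compound pretreatment. Technique: FluxOR Tl+ flux fluorescence.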
KCNK3 inh: human KCNK3 channel inhibition, primary screen. O14649. CHO-KCNK3 thallium flux, FluxOR fluorescence; hits give low values. B-score at 10 µM. 0.84% of 340,000 active. AID 602410;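 active = B-score under library mean minus 4 SD, starting fluorescence ratio at most library mean plus 5 SD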;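 note: more negative B-score means stronger inhibition of thallium flux through KCNK3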
Target sequence (O14649 whole entry, looked up): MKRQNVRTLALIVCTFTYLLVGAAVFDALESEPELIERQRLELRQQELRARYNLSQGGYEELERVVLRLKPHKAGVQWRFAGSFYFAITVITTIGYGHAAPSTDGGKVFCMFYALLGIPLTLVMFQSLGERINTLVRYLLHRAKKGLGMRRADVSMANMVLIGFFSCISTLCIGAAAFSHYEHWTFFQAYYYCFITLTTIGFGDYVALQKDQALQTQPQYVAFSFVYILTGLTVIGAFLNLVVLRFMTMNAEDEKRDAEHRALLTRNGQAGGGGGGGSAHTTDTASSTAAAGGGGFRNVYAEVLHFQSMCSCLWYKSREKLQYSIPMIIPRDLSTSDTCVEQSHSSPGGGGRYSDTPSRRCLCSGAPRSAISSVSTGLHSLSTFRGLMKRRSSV
Kir21 inh: Kir2.1 (mouse) channel inhibition; P35561; HEK293-Kir2.1, FluxOR thallium flux fluorescence; hits give low values; B-score at 10 µM; 0.85% of 310,000 active; AID 1672;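 active = fluorescence ratio B-score at or below minus 3 SD of library scores, with starting-brightness B-score within 2 SD, cut at about -4.2 in these data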;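 note: channel flux triggered by added potassium and thallium sulfate stimulus; B-score of peak minus minimum fluorescence over baseline after thallium stimulus; more negative B-score means stronger Kir2.1 block with less thallium influx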
KCNQ1 block: blocks the human KCNQ1 potassium channel; P51787; CHO-K1 KCNQ1, FluxOR thallium flux fluorescence; hits give high values; B-score at 10 µM; 1.3% of 310,000 active;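 active = compounds whose thallium flux B-score, printed positive for inhibition, exceeds three library SD while starting fluorescence stays within three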;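 note: channel opened by potassium depolarization with thallium stimulus after 20 min compound exposure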
KCNK9 block: blocks the human KCNK9 two-pore domain potassium channel. Q9NPC2. HEK293 KCNK9, FluxOR thallium flux fluorescence; hits give low values. B-score at 10 µM. 1.2% of 310,000 active. AID 488922;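 active = ratio B-score over 3 SD below the library mean, with starting fluorescence within 5 SD of its mean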;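 note: negative B-score means less thallium flux so channel inhibition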
* hit, by the source's call.

How did CCCCN(CCCC)C(=O)c1cc(Cl)ccc1[N+](=O)[O-] do in these assays?
hERG rescue: -11; KCNQ1 pot: inactive; KCNK3 inh: inactive; Kir21 inh: -7*; KCNQ1 block: inactive; KCNK9 block: inactive

What do the screens show for `C/C(=N/NC(=O)c1cc2ccccc2cc1O)C1C(=O)c2ccccc2C1=O`?
hERG rescue: -16; KCNQ1 pot: inactive; KCNK3 inh: inactive; Kir21 inh: -1.1; KCNQ1 block: inactive; KCNK9 block: inactive

What do the screens show for `Cc1nc2scc(-c3ccccc3)c2c(=O)n1N=C1C=CC(=O)C=C1`?
hERG rescue: -30; KCNQ1 pot: inactive; Kir21 inh: -6.8*; KCNQ1 block: inactive; KCNK9 block: inactive

Results for COc1cccc(-c2ocnc2C(=O)Nc2ccc(N3CCOCC3)cc2N2CCOCC2)c1 ?
hERG rescue: -7; KCNQ1 pot: inactive; KCNK3 inh: inactive; Kir21 inh: -0.06; KCNQ1 block: inactive; KCNK9 block: inactive

Results for COc1ccc(N2CCN(CC(=O)Nc3ccc(C)cc3)CC2)cc1 ?
hERG rescue: -3; KCNQ1 pot: inactive; KCNK3 inh: inactive; Kir21 inh: 1.8; KCNQ1 block: inactive; KCNK9 block: inactive

What do the screens show for `O=C(c1ccco1)N1CCN(CC(O)COc2ccc(Br)cc2)CC1` (configuration not stated)?
hERG rescue: -10; KCNQ1 pot: inactive; KCNK3 inh: inactive; Kir21 inh: -0.14; KCNQ1 block: inactive; KCNK9 block: inactive

What do the screens show for `COc1cc(/C=C2\C(=N)N3N=C(S(=O)(=O)CC(C)C)SC3=NC2=O)ccc1OC(=O)c1ccco1`?
hERG rescue: -15; KCNQ1 pot: inactive; Kir21 inh: -6*; KCNQ1 block: inactive; KCNK9 block: inactive

Results for CCOC(=O)c1c(CSc2ccsc2)n(C)c2cc(Br)c(O)c(CN(C)C)c12 ?
hERG rescue: -17; KCNQ1 pot: inactive; KCNK3 inh: inactive; Kir21 inh: -7.1*; KCNQ1 block: inactive; KCNK9 block: inactive

What do the screens show for `CCOC(=O)/C=C/[C@H]1CCc2cccc(C)c2O1`?
KCNK3 inh: inactive

What do the screens show for `Cc1ccc(C(C)C)c(OCCNC(=S)Nc2cccc3ccccc23)c1`?
hERG rescue: -9; KCNQ1 pot: inactive; KCNK3 inh: inactive; Kir21 inh: -0.84; KCNQ1 block: 8*; KCNK9 block: inactive

What do the screens show for `N#Cc1ccc(/C=C/C(=O)c2cccnc2)cc1`?
hERG rescue: -15; KCNQ1 pot: inactive; KCNK3 inh: inactive; Kir21 inh: -9*; KCNQ1 block: 6*; KCNK9 block: inactive

Results for COc1ccccc1NC(=O)C(C)OC(=O)CCC1CCCCC1 (configuration not stated) ?
hERG rescue: -16; KCNQ1 pot: inactive; KCNK3 inh: -8.9*; Kir21 inh: -2.4; KCNQ1 block: inactive; KCNK9 block: inactive

Results for COC(=O)C1=C(C)N(C)C(=O)NC1c1c(O)ccc2ccccc12 (configuration not stated) ?
hERG rescue: -13; KCNQ1 pot: inactive; KCNK3 inh: inactive; Kir21 inh: 0.52; KCNQ1 block: inactive; KCNK9 block: inactive

What do the screens show for `CC(C)(C)OC(=O)N1CCC[C@H]1c1nnc(SCc2ccc(Cl)cc2)o1`?
hERG rescue: -11; KCNQ1 pot: inactive; KCNK3 inh: inactive; Kir21 inh: -7.5*; KCNQ1 block: inactive; KCNK9 block: inactive

How did O=C(O)CN1C(=O)/C(=C\c2ccccc2OCc2ccc(Cl)cc2Cl)SC1=S do in these assays?
hERG rescue: -6; KCNQ1 pot: inactive; KCNK3 inh: inactive; Kir21 inh: -0.14; KCNQ1 block: inactive; KCNK9 block: inactive

What do the screens show for `Cc1ccc(S(=O)(=O)c2c(C)nn(C(C)(C)C)c2OC(=O)c2cccs2)cc1`?
hERG rescue: -4; KCNQ1 pot: inactive; KCNK3 inh: inactive; Kir21 inh: -0.3; KCNQ1 block: 6*; KCNK9 block: inactive

Results for Cc1ccc(-c2[nH]c(-c3ccc(C(=O)O)cc3)nc2-c2ccccc2)cc1 ?
hERG rescue: -12; KCNQ1 pot: inactive; KCNK3 inh: inactive; Kir21 inh: -2.8; KCNQ1 block: inactive; KCNK9 block: inactive

What do the screens show for `Cc1c(Cl)cccc1NC(=S)N1CCCN(Cc2ccc(F)cc2)C1`?
hERG rescue: -7; KCNQ1 pot: inactive; KCNK3 inh: inactive; Kir21 inh: -6.2*; KCNQ1 block: inactive; KCNK9 block: inactive

Results for Cc1ccc(CN2CCSc3ccc(C(=O)NCc4ccco4)cc32)cc1 ?
hERG rescue: -10; KCNQ1 pot: inactive; KCNK3 inh: inactive; Kir21 inh: -1.6; KCNQ1 block: inactive; KCNK9 block: -7.1*

What do the screens show for `Nc1nnc(CSCc2ccc(Cl)cc2Cl)s1`?
hERG rescue: -4; KCNQ1 pot: inactive; KCNK3 inh: inactive; Kir21 inh: -0.71; KCNQ1 block: inactive; KCNK9 block: inactive

What do the screens show for `O=C1CCCC/C=C\C[C@H](CC(=O)N(CCO)Cc2ccccc2)C(=O)N2CCC[C@@H]2CO1`?
KCNK3 inh: inactive

Results for Cc1ccccc1-n1ncc2c(SCC(=O)NC3CCCC3)ncnc21 ?
hERG rescue: -4; KCNQ1 pot: inactive; KCNK3 inh: inactive; Kir21 inh: 0.53; KCNQ1 block: inactive; KCNK9 block: inactive

How did O=C1CCSc2ccc(Cl)cc2N1Cc1ccc(Cl)cc1 do in these assays?
hERG rescue: -11; KCNQ1 pot: inactive; KCNK3 inh: inactive; Kir21 inh: -2.2; KCNQ1 block: inactive; KCNK9 block: -7.6*

What do the screens show for `CCOc1cc(/C=N/n2cnnc2)ccc1OS(=O)(=O)c1ccc(C)cc1`?
hERG rescue: -15; KCNQ1 pot: inactive; KCNK3 inh: inactive; Kir21 inh: -5.5*; KCNQ1 block: inactive; KCNK9 block: inactive

How did O=C(O)C1CCCCN1C(=O)c1ccc(S(=O)(=O)N2CCCCCC2)cc1 (configuration not stated) do in these assays?
KCNK3 inh: inactive

Results for Cc1cc(C)c2[nH]c(=O)c(CN(Cc3ccc4c(c3)OCO4)Cc3nnnn3C3CCCC3)cc2c1 ?
hERG rescue: -14; KCNQ1 pot: inactive; KCNK3 inh: inactive; Kir21 inh: 0.89; KCNQ1 block: inactive; KCNK9 block: -13*

What do the screens show for `Cn1c(=S)c2[nH]c(SCCN3CCCC3)nc2n(C)c1=O`?
hERG rescue: -3; KCNQ1 pot: inactive; KCNK3 inh: inactive; Kir21 inh: 1; KCNQ1 block: inactive; KCNK9 block: -6.9*

How did CCOC(=O)c1c(C)nc2ccccc2c1-c1ccccc1 do in these assays?
hERG rescue: -13; KCNQ1 pot: inactive; KCNK3 inh: inactive; Kir21 inh: -5.9*; KCNQ1 block: inactive; KCNK9 block: inactive
